Screening results as filed in PubChem BioAssay.
MEKK2 mut-MEK5: signal of MEK5 binding to mutant human MEKK2 PB1 domain; bead flow cytometry, Alexa488-MEK5 binding to MEKK2 mutant; percent response, % at 10 µM; 0.35% of 290,000 active; AID 1530; in the data active = percent response above about 24%, passing the limit was not always enough
Efflux pump mplx: inhibitors of Candida antifungal efflux pumps expressed in yeast; S. cerevisiae Candida pump triplex, Nile Red efflux; inhibition, % at 10 µM; AID 485275; 0.44% of 330,000 active;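 active = plate passing quality check with inhibition over a set limit, or well fluorescence over plate mean plus 4 SD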;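 also: Nile Red retained in pooled yeast measured as flow cytometry median fluorescence; higher means more Nile Red kept so more efflux inhibition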
ABCG2 block: inhibitors of human ABCG2 transporter, ABCB1 counter-screen; 0.1% of 190,000 active; AID 1325; Q9UNQ0; inhibition, % at 6.6 µM; IgMXP3 cells, JC-1 efflux, flow cytometry;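 active = inhibition above 80%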
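Test system: ABCG2 IgMXP3 and barcoded ABCB1 CCRF-Adr cell mix; Schedule: cells with compound and JC-1, 10 min at 25 °C, rotating, no wash; Technique: flow cytometry of retained JC-1 fluorescence; Measure: % inhibition of efflux relative to nicardipine and DMSO; Controls: nicardipine high and DMSO low controls.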
ABCB1 inh: human ABCB1 inhibition, ABCG2 as counter-screen. inhibition, % at 6.6 µM. P08183. 0.067% of 190,000 active. AID 1326. CCRF-Adr cells, JC-1 efflux, flow cytometry; in the data active = inhibition above about 40%;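 also: higher value means more JC-1 retained so stronger ABCB1 efflux block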
Target sequence (P08183 whole entry, looked up): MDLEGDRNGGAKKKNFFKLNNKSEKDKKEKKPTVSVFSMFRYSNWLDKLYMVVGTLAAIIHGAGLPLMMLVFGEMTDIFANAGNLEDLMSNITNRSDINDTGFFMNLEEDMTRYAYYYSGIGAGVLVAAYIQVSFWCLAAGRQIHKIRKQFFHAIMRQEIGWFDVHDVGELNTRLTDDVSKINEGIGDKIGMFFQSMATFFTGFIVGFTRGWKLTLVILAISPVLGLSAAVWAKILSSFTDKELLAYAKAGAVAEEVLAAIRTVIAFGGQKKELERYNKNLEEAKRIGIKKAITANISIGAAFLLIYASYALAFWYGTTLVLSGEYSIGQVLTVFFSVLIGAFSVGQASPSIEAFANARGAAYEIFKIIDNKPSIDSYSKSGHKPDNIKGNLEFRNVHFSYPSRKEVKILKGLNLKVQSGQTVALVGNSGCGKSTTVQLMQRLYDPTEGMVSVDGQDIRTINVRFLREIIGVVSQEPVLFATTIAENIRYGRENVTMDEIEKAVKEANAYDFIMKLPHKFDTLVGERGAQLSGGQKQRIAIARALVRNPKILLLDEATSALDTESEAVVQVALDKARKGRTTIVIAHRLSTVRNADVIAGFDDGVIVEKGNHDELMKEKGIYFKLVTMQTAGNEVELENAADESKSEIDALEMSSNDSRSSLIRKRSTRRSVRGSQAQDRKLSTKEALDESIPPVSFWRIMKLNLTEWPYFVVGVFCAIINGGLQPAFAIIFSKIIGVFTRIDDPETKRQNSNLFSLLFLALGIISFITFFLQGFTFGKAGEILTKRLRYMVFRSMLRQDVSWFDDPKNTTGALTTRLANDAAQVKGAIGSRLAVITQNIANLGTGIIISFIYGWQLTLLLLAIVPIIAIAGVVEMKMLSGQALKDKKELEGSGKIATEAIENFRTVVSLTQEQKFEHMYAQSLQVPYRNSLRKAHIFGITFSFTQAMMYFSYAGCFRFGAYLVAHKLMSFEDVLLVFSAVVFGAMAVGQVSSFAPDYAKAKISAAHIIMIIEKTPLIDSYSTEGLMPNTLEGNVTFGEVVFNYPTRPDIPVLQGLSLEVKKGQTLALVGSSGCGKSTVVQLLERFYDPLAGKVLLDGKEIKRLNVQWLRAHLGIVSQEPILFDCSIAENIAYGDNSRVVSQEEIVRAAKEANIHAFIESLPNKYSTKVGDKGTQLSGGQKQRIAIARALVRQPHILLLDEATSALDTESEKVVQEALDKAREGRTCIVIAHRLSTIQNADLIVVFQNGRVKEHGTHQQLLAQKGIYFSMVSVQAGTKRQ
MEKK3 PB1 HTS: modulators (inhibitors or enhancers) of MEK5 binding to human MEKK3 PB1 domain | bead-based flow cytometry, Alexa488-MEK5 binding to MEKK3; actives lie on both sides; 0 = blocked by unlabeled MEK5, 100 = vehicle | AID 1529 | binding response (% of control), % at 10 µM | 1.4% of 290,000 active | Q99759;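 active = binding response more than 3 SD above or below the average of its plate-row segment, actives on both sides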;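 also: Alexa488 bead fluorescence after subtracting the streptavidin-only scavenger bead signal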
MEKK2wt PB1 HTS: raises or lowers MEK5 binding to wildtype human MEKK2 PB1 domain | bead flow cytometry, Alexa488-MEK5 binding to MEKK2 WT; actives lie on both sides | binding response (% of control), % at 10 µM | 1.1% of 290,000 active | AID 1531; in the data active = binding response below about 67% or above about 130%
MEKK2wt confirm: raises or lowers MEK5 binding to wildtype human MEKK2, retest; shares compounds with MEKK3 PB1 HTS; bead flow cytometry, Alexa488-MEK5 binding to MEKK2 WT; actives lie on both sides; binding response (% of control), % at 10 µM; 2.4% of 5,900 active; in the data active = binding response below about 16% or above about 210%; inactive = in between
MEKK2mut confirm: signal of MEK5 binding to mutant human MEKK2, retest | 2% of 5,900 active | shares compounds with MEKK3 PB1 HTS | percent response, % at 10 µM | bead flow cytometry, Alexa488-MEK5 binding to MEKK2 mutant; in the data active = percent response mostly above about 71%, no sharp cut-off; inactive = mostly below about 38%;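 also: higher means compound restores mutant binding toward wildtype level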
MEKK3-MEK5 inh: MEKK3-MEK5 PB1 inhibition, single concentration confirmation | AID 1894 | 1.8% of 5,900 active | binding response (% of control), % at 10 µM | bead flow cytometry, Alexa488-MEK5 binding to MEKK3; hits give low values | shares compounds with MEKK3 PB1 HTS;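 active = binding response below 72% of control, or above a set upper limit, though filed actives all read lower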;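 also: lower values mean stronger disruption of MEK5 binding to MEKK3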
Large screens that a line does not name were inactive (follow-up assays come after a bar, where shown); [ ] = dose if it differs, or a comment. Compounds with a hit are over-represented: about 2.5% of the library has one in this group of screens.

CN1CCN(C(=O)N2c3ccccc3C=Cc3ccccc32)CC1	MEKK3 PB1 HTS 0.0[inhibitor], MEKK2wt PB1 HTS 0.0[inhibitor] | MEKK2wt confirm inactive | MEKK2mut confirm inactive | MEKK3-MEK5 inh inactive
CN1/C(=C/c2cccc[n+]2CCO)Sc2ccccc21	none (no result: ABCG2 block, ABCB1 inh)
CN(C)CCCN(C(=O)c1ccc2c(c1)CCCC2)c1nc2ccc(F)cc2s1	MEKK3 PB1 HTS 138, MEKK2wt PB1 HTS 142 | MEKK2wt confirm inactive | MEKK2mut confirm inactive | MEKK3-MEK5 inh inactive
Cn1c(SCC(=O)N2CCCC2)nc2ccccc2c1=O	none
COc1ccc(OC)c(C2C3=C(CCCC3=O)Nc3nnnn32)c1 (stereo not drawn)	MEKK3 PB1 HTS 133 | MEKK2wt confirm inactive | MEKK2mut confirm inactive | MEKK3-MEK5 inh inactive
COc1ccc(N=C2S/C(=C\c3cccs3)C(=O)N2CC(C)C)cc1	MEKK3 PB1 HTS 82.0[inhibitor] | MEKK2wt confirm inactive | MEKK2mut confirm inactive | MEKK3-MEK5 inh inactive
CC(C)n1cc(CN2CCN(C)C(CCO)C2)c2ccccc21 (stereo not drawn)	MEKK2 mut-MEK5 24.0 (no result: ABCG2 block, ABCB1 inh) | MEKK2wt confirm inactive | MEKK2mut confirm inactive | MEKK3-MEK5 inh inactive
CCC(COC)NCc1cn(-c2ccc(OC)cc2)nc1-c1cccc(F)c1 (stereo not drawn)	none
Nc1nc(N2CCOCC2)cc(=O)[nH]1	none (no result: MEKK2 mut-MEK5, MEKK3 PB1 HTS, MEKK2wt PB1 HTS)
CN1c2ccccc2C(O)=C(C(=S)Nc2ccccc2)S1(=O)=O	none
NC(=O)CC(NC(=O)c1cccc(Br)c1)c1ccc(N2CCC(N3CCCC3)CC2)c([N+](=O)[O-])c1 (stereo not drawn)	MEKK2wt PB1 HTS 153.0 (no result: ABCG2 block, ABCB1 inh) | MEKK2wt confirm inactive | MEKK2mut confirm inactive | MEKK3-MEK5 inh inactive
OCc1cn(-c2ccccc2)nc1-c1ccc(-c2nn(-c3ccccc3)cc2CO)cc1	none
Cc1ccc(S(=O)(=O)N2CCN(CC(=O)N/N=C\C(Cl)=C\c3ccccc3)CC2)cc1	MEKK3 PB1 HTS 137.0 | MEKK2wt confirm inactive | MEKK2mut confirm inactive | MEKK3-MEK5 inh inactive
O=C(NC1CCCCC1)C1CC(=O)N(c2cccc([N+](=O)[O-])c2)C1 (stereo not drawn)	none
O=C(NCCCN1CCN(c2ccc(F)cc2)CC1)C1CCCN(c2ncnc3c2nc2n3CCCCC2)C1 (stereo not drawn)	none (no result: ABCG2 block, ABCB1 inh)
Cc1ccc(/C=N/NC(=O)c2csc(C)c2)o1	none
CNc1ccc(Oc2nc([N+](=O)[O-])nn2C)cc1	none
Cc1ccc(NC(=O)CSc2nc3ccccc3c(=O)n2CCCN2CCCCC2)cc1C	MEKK2wt PB1 HTS 149 | MEKK2wt confirm inactive | MEKK2mut confirm inactive | MEKK3-MEK5 inh inactive
CCCC(=O)C1=C(O)C(C(=O)OC)C(C)(C)CC1=NCCc1ccc(OC)c(OC)c1 (stereo not drawn)	MEKK3 PB1 HTS 72.0[inhibitor] | MEKK2wt confirm inactive | MEKK2mut confirm inactive | MEKK3-MEK5 inh inactive
O=C(CN1CCN(C(=O)c2cccs2)CC1)NC1CCCCC1	MEKK3 PB1 HTS 81[inhibitor] | MEKK2wt confirm inactive | MEKK2mut confirm inactive | MEKK3-MEK5 inh inactive
Cc1c(C)c2ccc(OCC(=O)N3CC[C@@]4(O)CCCC[C@H]4C3)cc2oc1=O	none (no result: ABCG2 block, ABCB1 inh)
COc1ccccc1CCc1nnc(CCC(=O)NC(C)Cc2cccs2)o1 (stereo not drawn)	none
O=C(N/N=C\c1cn[nH]c1-c1ccc(Cl)cc1)c1cccs1	MEKK3 PB1 HTS 71[inhibitor], MEKK2wt PB1 HTS 60[inhibitor] (no result: ABCG2 block, ABCB1 inh) | MEKK2wt confirm inactive | MEKK2mut confirm inactive | MEKK3-MEK5 inh inactive
O=[N+]([O-])c1ccc(CN2CCN(c3ccccc3)CC2)o1	MEKK3 PB1 HTS 122.0 (no result: ABCG2 block, ABCB1 inh) | MEKK2wt confirm inactive | MEKK2mut confirm inactive | MEKK3-MEK5 inh inactive
CCC(=O)N/N=C/c1ccc(OS(=O)(=O)c2ccccc2)cc1	none
CCN(CC)CCCNC(=O)c1cn(CCOC)c(=O)c2c1c1ccccc1n2C	MEKK3 PB1 HTS 34.0[inhibitor] | MEKK2wt confirm inactive | MEKK2mut confirm inactive | MEKK3-MEK5 inh inactive
CCCCN1C(=O)Nc2ccccc2S1=O (stereo not drawn)	none
Clc1ccccc1/C=C/c1nc(-c2cccnc2)no1	none (no result: ABCG2 block, ABCB1 inh)
CC(=O)c1cccc(NC(=S)Nc2cccc3ccccc23)c1	none (no result: ABCG2 block, ABCB1 inh)
Oc1ccc(Cl)cc1/C=C/c1ccc2cccc(O)c2n1	MEKK3 PB1 HTS 128 (no result: Efflux pump mplx) | MEKK2wt confirm inactive | MEKK2mut confirm inactive | MEKK3-MEK5 inh inactive
C/C(Cl)=C\Cn1c(N2CCCC2)nc2c1c(=O)n(C)c(=O)n2C	none (no result: ABCG2 block, ABCB1 inh)
Cc1ccc(-n2[nH]c(C)c(C=NCc3ccncc3)c2=O)cc1	MEKK3 PB1 HTS 130.0 (no result: ABCG2 block, ABCB1 inh) | MEKK2wt confirm inactive | MEKK2mut confirm inactive | MEKK3-MEK5 inh inactive
CCN(CC)CCN(C(=O)c1ccc2c(c1)CCCC2)c1nc2c(C)cccc2s1	MEKK2 mut-MEK5 29, MEKK2wt PB1 HTS 158 (no result: ABCG2 block, ABCB1 inh) | MEKK2wt confirm inactive | MEKK2mut confirm inactive | MEKK3-MEK5 inh inactive
O=C(/C=C/c1ccccc1[N+](=O)[O-])c1ccccc1Br	none
CCS(=O)(=O)c1nc(S(=O)(=O)c2ccc(Cl)cc2)c(N2CCN(CCO)CC2)s1	none (no result: ABCG2 block, ABCB1 inh)
CN1c2ccccc2C(O)=C(C(=S)Nc2ccc(F)c(Cl)c2)S1(=O)=O	MEKK3 PB1 HTS 130.0 | MEKK2wt confirm inactive | MEKK2mut confirm inactive | MEKK3-MEK5 inh inactive
CC(NC(=O)c1cc(F)c(F)cc1Cl)C1CC2CCC1C2 (stereo not drawn)	none (no result: ABCG2 block, ABCB1 inh)
C[C@@H](CN1C2=NC[C@H](Cc3ccc(O)cc3)N2C[C@H]1Cc1ccc(O)cc1)NC(=O)CCC1CCCCC1	MEKK2wt PB1 HTS 141.0 | MEKK2wt confirm inactive | MEKK2mut confirm inactive | MEKK3-MEK5 inh inactive
Nc1cc(Cl)ccc1C(=O)OCC(=O)N1CCCCCC1	none (no result: MEKK2 mut-MEK5, ABCG2 block, ABCB1 inh, MEKK3 PB1 HTS, MEKK2wt PB1 HTS)
O=C(c1ccc(Cl)cc1)c1ccc(CN2C(=O)c3ccccc3C2=O)o1	MEKK3 PB1 HTS 2.0[inhibitor], MEKK2wt PB1 HTS 2.0[inhibitor] | MEKK2wt confirm inactive | MEKK2mut confirm inactive | MEKK3-MEK5 inh inactive
COc1ccccc1N(CC(=O)NCC1CCCO1)C(=O)CNS(=O)(=O)c1ccccc1 (stereo not drawn)	MEKK3 PB1 HTS 135.0 (no result: ABCG2 block, ABCB1 inh) | MEKK2wt confirm inactive | MEKK2mut confirm inactive | MEKK3-MEK5 inh inactive
Cc1noc(C)c1S(=O)(=O)NCc1ccc(CN(C)C)cc1	none (no result: MEKK2 mut-MEK5, ABCG2 block, ABCB1 inh, MEKK3 PB1 HTS, MEKK2wt PB1 HTS)
